Experimental data: ChEMBL document CHEMBL4138067, “Design, synthesis and cytotoxicity of bengamide analogues and their epimers” (Medchemcomm, 2017)

Tests used:
Assay type in all cases: functional
KB = assay: Cytotoxicity in human KB cells assessed as reduction in cell growth incubated for 72 hrs by neutral red staining based colorimetry
Procedure, shortened: (§1)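 Cells grown in D-MEM with 10% fetal calf serum, 2 mM L-glutamine, penicillin G, streptomycin and gentamicin, seeded at 3 × 10^3 cells per mL. Compound stocks in DMSO/H2O (1/9). Exposure 72 h at 37 °C in air/CO2 (95:5). Living cells stained with neutral red, optical density read at 540 nm. Run in triplicate. IC50 taken as concentration inhibiting growth to 50% of untreated control.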

Lu1 = assay: Cytotoxicity in human Lu1 cells assessed as reduction in cell growth incubated for 72 hrs by neutral red staining based colorimetry; details: Lu1, 72 h; procedure, shortened: as §1
MCF7 = assay: Cytotoxicity in human MCF7 cells assessed as reduction in cell growth incubated for 72 hrs by neutral red staining based colorimetry; details: MCF7, 72 h; procedure, shortened: as §1
HL-60 = assay: Cytotoxicity in human HL60 cells assessed as reduction in cell growth incubated for 72 hrs by neutral red staining based colorimetry; details: HL-60, 72 h; procedure, shortened: as §1
HeLa = assay: Cytotoxicity in human HeLa cells assessed as reduction in cell growth incubated for 72 hrs by neutral red staining based colorimetry; procedure, shortened: as §1
HepG2 = assay: Cytotoxicity in human HepG2 cells assessed as reduction in cell growth incubated for 72 hrs by neutral red staining based colorimetry; details: HepG2, 72 h; procedure, shortened: as §1

Row | Compound | IC50 (KB) [µM] | IC50 (Lu1) [µM] | IC50 (MCF7) [µM] | IC50 (HL-60) [µM] | IC50 (HeLa) [µM] | IC50 (HepG2) [µM]
1 | Cc1c2ccncc2c(C)c2c1[nH]c1ccccc12 [ELLIPTECINE] | 1.2 | 1.6 | 2.4 | 2 | 1.6 | –
2 | CO[C@@H](C(=O)N[C@H]1CC[C@H](O)CNC1=O)[C@H](O)[C@@H](O)[C@H](O)/C=C/C(C)(C)C | 19.8 | 10 | 144 | > 150 | > 150 | 103
3 | CO[C@@H](C(=O)N[C@@H]1CCCCNC1=O)[C@H](O)[C@@H](O)[C@H](O)/C=C/C(C)(C)C | 1.1 | 0.5 | 0.2 | 5.3 | 2.1 | 1.1
4 | CO[C@@H](C(=O)N[C@H]1CCCCNC1=O)[C@H](O)[C@@H](O)[C@H](O)/C=C/C(C)(C)C | 21 | 4.3 | 1.3 | 83.3 | 60.7 | 21.1
5 | CO[C@@H](C(=O)N[C@@H]1CC[C@H](O)CNC1=O)[C@H](O)[C@@H](O)[C@H](O)/C=C/C(C)(C)C | 23.7 | 36.3 | 80.4 | > 150 | > 150 | 138
6 | CO[C@@H](C(=O)N[C@@H]1CC[C@@H](O)CNC1=O)[C@H](O)[C@@H](O)[C@H](O)/C=C/C(C)(C)C | 5.1 | 17.2 | 165 | 12.1 | 15.4 | 21.3
7 | CO[C@@H](C(=O)N[C@H]1CC[C@@H](O)CNC1=O)[C@H](O)[C@@H](O)[C@H](O)/C=C/C(C)(C)C | 62.6 | 23.4 | 23.4 | > 150 | > 150 | > 150
8 | CO[C@@H](C(=O)N[C@H]1CCCCNC1=O)[C@@H]1OC(C)(C)O[C@H](/C=C/C(C)(C)C)[C@@H]1O | > 150 | > 150 | > 150 | > 150 | > 150 | > 150
9 | CO[C@@H](C(=O)N[C@@H]1CCCCNC1=O)[C@@H]1OC(C)(C)O[C@H](/C=C/C(C)(C)C)[C@@H]1O | > 150 | > 150 | > 150 | > 150 | > 150 | > 150
